Results taken from ChEMBL document CHEMBL1275447 (Antimicrob Agents Chemother, 2008).
Converted amounts (≈) assume the structure as drawn. The source made the active and inactive calls. No cut-off for these calls is given here.

Key:
[1] = tested on: Pseudomonas aeruginosa; assay: Antibacterial activity against Pseudomonas aeruginosa isolate 869 by microdilution method; type: functional
[2] = tested on: Pseudomonas aeruginosa; assay: Antibacterial activity against Pseudomonas aeruginosa isolate 886 by microdilution method; type: functional
[3] = tested on: Pseudomonas aeruginosa; assay: Antibacterial activity against Pseudomonas aeruginosa isolate 1005 by microdilution method; type: functional
Outline: (§1)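 CLSI broth microdilution in cation-adjusted Mueller-Hinton broth (20–25 mg/liter Ca, 10–12.5 mg/liter Mg). Standard inoculum 10⁵ CFU/ml, incubated in ambient air. Clinical hospital isolates.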

[4] = tested on: Pseudomonas aeruginosa; assay: Antibacterial activity against Pseudomonas aeruginosa isolate 1050 by microdilution method; type: functional; outline: as §1
[5] = tested on: Pseudomonas aeruginosa; assay: Antibacterial activity against Pseudomonas aeruginosa isolate 896 by microdilution method; type: functional
[6] = tested on: Pseudomonas aeruginosa; assay: Antibacterial activity against Pseudomonas aeruginosa isolate 988 by microdilution method; type: functional
[7] = tested on: Pseudomonas aeruginosa; assay: Antibacterial activity against Pseudomonas aeruginosa isolate 927 by microdilution method; type: functional
[8] = tested on: Pseudomonas aeruginosa; assay: Antibacterial activity against Pseudomonas aeruginosa isolate 968 by microdilution method; type: functional
[9] = fT>MIC in human infected with Pseudomonas aeruginosa isolate 869 at 500 mg administered as 1 hr infusion; type: functional
[10] = fT>MIC in human infected with Pseudomonas aeruginosa isolate 935 at 500 mg administered as 1 hr infusion; type: functional
[11] = fT>MIC in human infected with Pseudomonas aeruginosa isolate 979 at 500 mg administered as 1 hr infusion; type: functional
[12] = fT>MIC in human infected with Pseudomonas aeruginosa isolate 931 at 500 mg administered as 1 hr infusion; type: functional
[13] = fT>MIC in human infected with Pseudomonas aeruginosa isolate 1050 at 500 mg administered as 1 hr infusion; type: functional
[14] = fT>MIC in human infected with Pseudomonas aeruginosa isolate 936 at 500 mg administered as 1 hr infusion; type: functional
[15] = fT>MIC in human infected with Pseudomonas aeruginosa isolate 1006 at 500 mg administered as 1 hr infusion; type: functional
[16] = fT>MIC in human infected with Pseudomonas aeruginosa isolate 993 at 500 mg administered as 4 hr infusion; type: functional
[17] = fT>MIC in human infected with Pseudomonas aeruginosa isolate 869 at 500 mg administered as 4 hr infusion; type: functional
[18] = fT>MIC in human infected with Pseudomonas aeruginosa isolate 1055 at 500 mg administered as 4 hr infusion; type: functional
[19] = fT>MIC in human infected with Pseudomonas aeruginosa isolate 935 at 500 mg administered as 4 hr infusion; type: functional
[20] = fT>MIC in human infected with Pseudomonas aeruginosa isolate 1005 at 500 mg administered as 4 hr infusion; type: functional
[21] = fT>MIC in human infected with Pseudomonas aeruginosa isolate 1082 at 500 mg administered as 4 hr infusion; type: functional
[22] = fT>MIC in human infected with Pseudomonas aeruginosa isolate 1058 at 500 mg administered as 4 hr infusion; type: functional
[23] = fT>MIC in human infected with Pseudomonas aeruginosa isolate 896 at 500 mg administered as 4 hr infusion; type: functional
[24] = fT>MIC in human infected with Pseudomonas aeruginosa isolate 936 at 500 mg administered as 4 hr infusion; type: functional
[25] = fT>MIC in human infected with Pseudomonas aeruginosa isolate 988 at 500 mg administered as 4 hr infusion; type: functional
[26] = fT>MIC in human infected with Pseudomonas aeruginosa isolate 1006 at 500 mg administered as 4 hr infusion; type: functional
[27] = fT>MIC in human infected with Pseudomonas aeruginosa isolate 927 at 500 mg administered as 4 hr infusion; type: functional
[28] = fT>MIC in neutropenic mouse infected with Pseudomonas aeruginosa isolate 993 at 500 mg administered as 1 hr infusion; type: functional
Outline: (§2)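 Free-drug time above MIC simulated from one-compartment mouse serum PK (25.2% protein binding). The mice were cyclophosphamide-neutropenic and uranyl nitrate-renally impaired. Regimen was subcutaneous 10, 15, 2.5, 1.25, 0.5, 0.25 mg/kg at 0, 0.5, 2.5, 4, 5.5, 7 h, repeated every 8 h over 24 h.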

[29] = fT>MIC in neutropenic mouse infected with Pseudomonas aeruginosa isolate 1050 at 500 mg administered as 1 hr infusion; type: functional; outline: as §2
[30] = fT>MIC in neutropenic mouse infected with Pseudomonas aeruginosa isolate 1058 at 500 mg administered as 4 hr infusion; type: functional
Outline: (§3)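 Mouse fT>MIC was modelled with first-order one-compartment serum PK and 25.2% binding. Mice were neutropenic (cyclophosphamide) with uranyl nitrate renal impairment. Subcutaneous doses were 5.5, 2.25, 4.5, 4.5, 4.5, 4.5, 0.75, 0.375 mg/kg at 0, 0.5, 1.5, 2.5, 3.5, 4.5, 6, 7.5 h per 8-h interval over 24 h.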

[31] = fT>MIC in neutropenic mouse infected with Pseudomonas aeruginosa isolate 944 at 500 mg administered as 4 hr infusion; type: functional; outline: as §3
[32] = fT>MIC in neutropenic mouse infected with Pseudomonas aeruginosa isolate 1060 at 500 mg administered as 4 hr infusion; type: functional; outline: as §3
[33] = fT>MIC in neutropenic mouse infected with Pseudomonas aeruginosa isolate 1006 at 500 mg administered as 4 hr infusion; type: functional
[34] = fT>MIC in neutropenic mouse infected with Pseudomonas aeruginosa isolate 968 at 500 mg administered as 4 hr infusion; type: functional; outline: as §3
[35] = Tmax in Pseudomonas aeruginosa ATCC 27853 infected neutropenic ICR mouse at 10 mg/kg, sc administered as single dose 2 hrs postinfection by HPLC; type: ADME, organism-based; parameters: dose 10 mg/kg, route subcutaneous; details: in vivo
Outline: (§4)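 Neutropenic mice (cyclophosphamide ip 150 and 100 mg/kg, 4 and 1 days before inoculation) with uranyl nitrate 5 mg/kg ip 3 days before, for renal impairment. Thigh infection with ATCC 27853 at 10⁶ CFU/ml, 0.1 ml per thigh. Single sc doses 2 h later. Intracardiac blood from 6–12 mice per time point, eight time points over 4 h. Serum assayed by HPLC (linear 0.5–40 μg/ml). One-compartment first-order fit.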

[36] = Tmax in Pseudomonas aeruginosa ATCC 27853 infected neutropenic ICR mouse at 150 mg/kg, sc administered as single dose 2 hrs postinfection by HPLC; type: ADME, organism-based; parameters: dose 150 mg/kg, route subcutaneous; details: in vivo; outline: as §4
[37] = AUC (0 to 24 hrs) in Pseudomonas aeruginosa ATCC 27853 infected neutropenic ICR mouse at 50 mg/kg, sc administered as single dose 2 hrs postinfection; type: ADME, organism-based; parameters: time < 24 hr, dose 50 mg/kg, route subcutaneous; details: plasma; outline: as §4
[38] = Elimination rate constant in Pseudomonas aeruginosa ATCC 27853 infected neutropenic ICR mouse at 10 mg/kg, sc administered as single dose 2 hrs postinfection; type: ADME, organism-based; parameters: dose 10 mg/kg, route subcutaneous; details: in vivo; outline: as §4
[39] = Cmax in Pseudomonas aeruginosa ATCC 27853 infected neutropenic ICR mouse at 500 mg administered as 1 hr infusion; type: ADME, organism-based; parameters: dose 500 mg; details: in vivo, iv
[40] = Cmax in healthy human at 500 mg administered as as 4 hr infusion; type: ADME, organism-based; parameters: dose 500 mg; details: in vivo, iv
[41] = tested on: Pseudomonas aeruginosa; assay: Antibacterial activity against Pseudomonas aeruginosa isolate 931 at 4 ug/ml after 24 hrs; type: functional, organism-based
[42] = tested on: Pseudomonas aeruginosa; assay: Antibacterial activity against Pseudomonas aeruginosa isolate 944 by fractionation study; type: functional

SMILES: C[C@@H](O)[C@H]1C(=O)N2C(C(=O)O)=C(S[C@@H]3CN[C@H](CNS(N)(=O)=O)C3)[C@H](C)[C@H]12 [DORIPENEM]
- MIC [1]: 0.25 µg/mL (≈ 0.595 µM)
- MIC [2]: 0.25 µg/mL (≈ 0.595 µM)
- MIC [3]: 1 µg/mL (≈ 2.38 µM)
- MIC [4]: 4 µg/mL (≈ 9.51 µM)
- MIC [5]: 8 µg/mL (≈ 19 µM)
- MIC [6]: 8 µg/mL (≈ 19 µM)
- MIC [7]: 16 µg/mL (≈ 38 µM)
- MIC [8]: 16 µg/mL (≈ 38 µM)
- fT>MIC [9]: 90%
- fT>MIC [10]: 55%
- fT>MIC [11]: 40%
- fT>MIC [12]: 27.5%
- fT>MIC [13]: 27.5%
- fT>MIC [14]: 17.5%
- fT>MIC [15]: 17.5%
- fT>MIC [16]: 100%
- fT>MIC [17]: 100%
- fT>MIC [18]: 95%
- fT>MIC [19]: 80%
- fT>MIC [20]: 80%
- fT>MIC [21]: 80%
- fT>MIC [22]: 65%
- fT>MIC [23]: 0%
- fT>MIC [24]: 0%
- fT>MIC [25]: 0%
- fT>MIC [26]: 0%
- fT>MIC [27]: 0%
- fT>MIC [28]: 100%
- fT>MIC [29]: 30%
- fT>MIC [30]: 70%
- fT>MIC [31]: 52.5%
- fT>MIC [32]: 52.5%
- fT>MIC [33]: 0%
- fT>MIC [34]: 0%
- Tmax [35]: 15 min
- Tmax [36]: 13.2 min
- AUC(0-t) at 24 h [37]: 62400 ng·h/mL
- k el at 2 h [38]: 0.000467 s⁻¹
- Cmax [39]: 28400 ng/mL
- Cmax [40]: 7790 ng/mL
- Activity [41]: inactive
- MIC [42]: 3 µg/mL (≈ 7.13 µM)
